Here are results for two compounds from ChEMBL document CHEMBL4052634, “Covalent inhibitors of LgtC: A blueprint for the discovery of non-substrate-like inhibitors for bacterial glycosyltransferases” (Bioorg Med Chem, 2017).

Molecules are shown by their SMILES.

Assay [1] concerns Neisseria meningitidis. In words: Inhibition of Neisseria meningitidis alpha-1,4-galactosyltransferase assessed as as consumption of donor UDP-Gal by measuring turnover rate at 0.1 to 50 uM using lactose as substrate preincubated for 20 mins followed by lactose and UDP-Gal addition measured after 20 mins by malachite green dye-based assay relative to total UDP-Gal used.
Assay [2] has as its system Neisseria meningitidis. In words: Inhibition of Neisseria meningitidis alpha-1,4-galactosyltransferase assessed as rate constant for enzyme activity at 3 uM using lactose as substrate preincubated with substrate measured after 20 mins in presence of UDP-Gal. The method, boiled down: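 Activity measured at a series of inhibitor concentrations (0.5-200 µM range overall) after pre-incubation with LgtC for 0, 5, 10, 20 and 30 min, using the pre-incubation protocols (lactose 2 mM, UDP-Gal 28 µM, 20 min at 30 °C, malachite green); % of DMSO control plotted semi-logarithmically versus pre-incubation time to give kobs; kobs versus concentration gave Ki and kinact; triplicate.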

Assay [3] deals with Neisseria meningitidis. Description: Binding affinity to Neisseria meningitidis alpha-1,4-galactosyltransferase assessed as covalent adduct formation at 100 uM after 20 mins by mass spectrometric analysis. Particulars: TDE = time-dependent effect. The method, boiled down:
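LgtC stock without DTT activation, diluted in 13 mM HEPES pH 7.0, incubated with inhibitor (100 or 50 µM, added in DMSO; 10% final DMSO) for 20 min at 30 °C; samples injected directly for electrospray MS to detect protein-inhibitor adducts.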

The term inhibition denotes the share of the control response that was lost under treatment. As to `COc1ccc(/C=C2\C(=O)N(c3ccccc3)N=C2C(F)(F)F)cc1Br`, in assay [1], the inhibition was 32%. Also, the K in assay [2] turned out to be 0.025 min⁻¹. `O=C1/C(=C\c2cccc(OCc3ccccc3)c2)C(C(F)(F)F)=NN1c1ccccc1`: the Activity entry in assay [3] is “Tde”.
